assay: S. cerevisiae growth inhibition in restrictive medium, OD615, pilot screen, restrictive growth control, yeast lifespan reduction project (AID 706); conditions: OD615, 48 h, at 10 µM, hits give high values;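 active means growth inhibition above a set limit, 3 SD over mean compound inhibition, in both replicates (cut at about 43% in these data); inconclusive means above the limit in only one replicate; inactive means at or below the limit in both replicates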;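 further: modified DeaD lifespan yeast strain shifted to restrictive glucose medium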
How it was run: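 System: Engineered S. cerevisiae DeaD strain | Buffer or medium: Glucose-based CSMM-D restrictive medium | Schedule: 4 h pre-incubation, 48 h exposure at 30 °C | Technique: Optical density at 615 nm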

Growth inhibition, inactive:
COc1cc(NS(=O)(=O)c2ccc(NC(=O)COc3ccc(C)cc3)cc2)nc(OC)n1 -7.79%
CC(=O)c1ccc(N2CCN(C(=O)c3ccc(NC(=O)C4CCCO4)cc3)CC2)cc1 (stereo not given) -4.79%
CCN(CC)S(=O)(=O)c1ccc2oc(C(=O)NCC3COc4ccccc4O3)c(C)c2c1 (stereo not given) 1.48%
C(=N\c1nccs1)/c1c[nH]c2ccccc12 7.43%
COc1cc(C)c(C(C)C)cc1S(=O)(=O)n1cnc(C)c1 6.4%
CNC(=O)C1C2C=CC3(O2)C1C(=O)N(CCOC)C3C(=O)NCc1ccc(OC)cc1 (stereo not given) 0.24%
CC1CCc2sc3nc(N4CCN(CCO)CC4)n4ncnc4c3c2C1 (stereo not given) 7.57%
CCOC(=O)c1cc(NC(=O)OC)c(C)nc1C 4.23%
NC(=O)CCn1nc(-c2ccccc2)c2ccccc2c1=O 13.7%
CCC1(C)Cc2c(sc3c2c2ncnn2c2nnc(SCC(=O)NCc4ccco4)n32)CO1 (stereo not given) -5.88%
Cc1cc(NS(=O)(=O)c2ccccc2)cc(Cl)c1O 2.72%
COc1ccc(CC(=O)Nc2cc(C)c3c(=O)oc4ccccc4c3n2)cc1 1.88%
COCCNC(=O)c1ccc2c(=O)n(CCOC)c(=O)[nH]c2c1 -15.7%
CCOc1ccc(-n2c(SCC(N)=O)nc3c(c2=O)SCC3)cc1 8.27%
CCn1cc(C(=O)NCCCN2CC(C)CC(C)C2)c2cc(OC)c(OC)cc2c1=O (stereo not given) -7.97%
CCOC(=O)N1CCN(C(=O)c2oc3ccc(S(=O)(=O)N4CC(C)CC(C)C4)cc3c2C)CC1 (stereo not given) 2.18%
Cc1ccc(S(=O)(=O)N2CCC(C(=O)N[C@@H](C)C(=O)NCC3CCCO3)CC2)cc1 (stereo not given in full) -9.68%
Cc1cc(S(=O)(=O)N2CCN(Cc3ccc4c(c3)OCO4)CC2)cc(C)c1N1CCCC1=O -19.3%
CCCn1c(CN2CCN(c3cccc(Cl)c3)CC2)nc2c1c(=O)n(C)c(=O)n2C -8.51%
CC(C)CC(NC(=O)C1CCC(C)CC1)C(=O)Nc1ccccn1 (stereo not given) 2.61%
NC(=O)C1CCN(c2nc(C3CC3)nc3c2nnn3Cc2ccccc2Cl)CC1 -3.43%
CCOC(=O)COc1cccc2c(=O)n(CC(=O)NCc3ccc4c(c3)OCO4)ccc12 -15.8%
CSC(=NCCCN1CCOCC1)NS(=O)(=O)c1cccs1 -11.4%
COC(=O)CNC(=O)Cn1cnc2sc(C)c(S(=O)(=O)N3CCC(C)CC3)c2c1=O 12.7%
Cc1cc(C)c(C)c(S(=O)(=O)Nc2ccccc2C(=O)NCCCn2ccnc2)c1C 12.5%
Cc1ccc(N(CC(=O)Nc2ccc(S(=O)(=O)N3CCOCC3)cc2)S(C)(=O)=O)cc1C -5.42%
CC1CN(C(=O)c2ccccc2C(=O)c2ncc[nH]2)CC(C)O1 (stereo not given) 14.7%
CC(=O)c1ccc(C(=O)Nc2nnc(-c3ccc(Cl)cc3)o2)cc1 17%
Cc1cc(C)nc(NS(=O)(=O)c2ccc(NC(=O)c3cccs3)cc2)n1 -2.39%
Cn1nnc2c(NCc3ccco3)nccc21 -1.62%
Cc1cc(NC(=O)c2ccc3c(c2)C(=O)N(C2CCCCC2)C3=O)no1 -6.9%
CCOC(=O)C1CCN(C(=O)Cc2c(C(=O)O)[nH]c3ccccc23)CC1 -1.88%
CCOC(=O)N1CCN(C(=O)CN(c2cccc(C)c2)S(=O)(=O)c2ccccc2)CC1 -2.69%
CC(=O)Nc1c(C(=O)c2ccc(F)cc2)oc2ccccc12 -4.12%
CCc1ccc(-c2nc(CSCC(=O)N3CCN(c4ncccn4)CC3)c(C)o2)cc1 -2.11%
COc1cc(NC(=O)COc2ccc(-n3cnnn3)cc2)c(OC)cc1Cl -5.83%
COc1ccccc1CC(=O)Nc1ccc(-c2nnc(-c3ccco3)o2)cc1 8.35%
CC(=O)c1c(C(C)=O)c(C)n(-c2nc(-c3ccccc3)c(C)s2)c1C -11%
CCOC(=O)C1(c2csc(N)n2)COC(=O)C1 (stereo not given) 0.175%
COc1ccc(-c2nc(SC)n(C)c(=O)c2C#N)cc1OC -12.2%
